What is called Km is the concentration of substrate that gives half-maximal velocity.

Data on 5 compounds can be found in ChEMBL document CHEMBL1139252, “Inhibition of purple acid phosphatase with alpha-alkoxynaphthylmethylphosphonic acids” (Bioorg Med Chem Lett, 2009).

In test [1] the target is T1, Fe(3+)-Zn(2+) purple acid phosphatase (Phaseolus vulgaris) (UniProt P80366).
T1 sequence (whole entry): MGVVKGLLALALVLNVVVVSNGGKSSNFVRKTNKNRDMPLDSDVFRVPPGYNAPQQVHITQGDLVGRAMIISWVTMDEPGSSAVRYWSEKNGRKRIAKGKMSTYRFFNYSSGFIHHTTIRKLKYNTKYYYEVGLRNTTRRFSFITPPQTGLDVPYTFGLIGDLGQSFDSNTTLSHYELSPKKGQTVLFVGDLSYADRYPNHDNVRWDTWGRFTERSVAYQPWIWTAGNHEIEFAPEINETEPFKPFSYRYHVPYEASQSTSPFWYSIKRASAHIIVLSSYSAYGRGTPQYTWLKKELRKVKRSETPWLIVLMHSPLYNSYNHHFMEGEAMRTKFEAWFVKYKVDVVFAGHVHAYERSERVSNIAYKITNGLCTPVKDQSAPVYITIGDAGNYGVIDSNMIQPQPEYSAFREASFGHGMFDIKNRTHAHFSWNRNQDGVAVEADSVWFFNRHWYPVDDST
Briefly: Inhibition of red kidney bean PAP at pH 6.2. The method in brief:
(§1)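 Each enzyme was run at its own pH optimum: red kidney bean PAP at pH 6.2 and pig PAP at pH 4.9. IC50 values were determined experimentally. Separate inhibition constants were derived for binding to the free enzyme and to the enzyme–substrate complex.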

For a further test, the species on record is Homo sapiens. Briefly: Inhibition of human PAP.
The species named for test [2] is Sus scrofa. Briefly: Inhibition of pig PAP at pH 4.9. Put shortly: as §1
For test [3], the species on record is Sus scrofa. The experiment in a line: Activity of pig PAP at pH 4.9.

The source made the active and inactive calls. The calls are words filed in the database; no cut-off is given here.

`O=P(O)(O)C(O)c1cccc2ccccc12` (configuration not stated) returned a logIC50 in test [1] of 0.7. In addition, the result in the test listed under Homo sapiens was inactive.
Turning to `O=P(O)(O)Cc1cccc2ccccc12`, in test [1], the logIC50 is over 0.845.
In the case of `CCCCCCCCCCOC(c1cccc2ccccc12)P(=O)(O)O` (racemic), in the test filed under Sus scrofa [2], the Kic was 0.017 mM, the Kiuc was found to be 0.02 mM and the logIC50 was -1.7. Besides, the Km in the test listed under Sus scrofa [3] is 1130 µM. Also, in test [1], the Kic turned out to be 0.004 mM, the Kiuc was 0.03 mM and the logIC50 was -2.1.
In the test listed under Sus scrofa [2], `CCCCCCCCOC(c1cccc2ccccc12)P(=O)(O)O` (racemic) registered a Kic of 0.023 mM, a Kiuc of 0.044 mM and a logIC50 of -1.5. Moreover, in the test filed under Sus scrofa [3], the Km amounted to 1500 µM. Moreover, in test [1], the Kic came out at 0.05 mM, the Kiuc stood at 0.129 mM and the logIC50 is -1.
In the case of `CCCCCCOC(c1cccc2ccccc12)P(=O)(O)O` (racemic), the logIC50 in the test filed under Sus scrofa [2] is -0.37. Also, in the test listed under Sus scrofa [3], the Michaelis-Menten constant (Km) was 2650 µM. For the same compound, in test [1], the Kic turned out to be 1.47 mM, the Kiuc was 1.43 mM and the logIC50 came out at 0.
